Experimental data: ChEMBL document CHEMBL1122416, “An extension of the f-fragment method for the calculation of hydrophobic constants (log P) of conformationally defined systems” (J Med Chem, 1983)

Assay: Partition coefficient (logP)
Type: physicochemical
Settings: octanol/water
Outline: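 Shake-flask partitioning of the neutral amine species between 1-octanol and 0.1 N NaOH. Both phases were analysed by gas chromatography on 10% Apiezon L with 2% KOH on 80-100 mesh Chromosorb WAW. Observed log P was taken from the phase distribution.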

| SMILES | logP (read-out: logP) | logP |
| --- | --- | --- |
| CN[C@@H]1CC2CC[C@@H]1c1ccccc12 | 2.68 | – |
| NC1C2CC[C@H]1c1ccccc12 (stereo in doubt; 19) | – | 2.08 |
| CN[C@@H]1CC2O[C@@H]1c1ccccc12 | 0.91 | – |
| N[C@H]1CC2C[C@@H]1c1ccccc12 | 2 | – |
| N[C@@H]1CC2O[C@@H]1c1ccccc12 | 0.75 | – |
| N[C@H]1CC2C[C@@H]1c1cc(C(F)(F)F)ccc12 | 2.85 | – |
| N[C@@H]1CC2C[C@@H]1c1cc(C(F)(F)F)ccc12 | 3.19 | – |
| N[C@@H]1CC2CCC1c1ccccc12 (some centres undefined) | 2.32 | – |
| N[C@@H]1CC2C[C@@H]1c1ccc(C(F)(F)F)cc12 | 3.21 | – |
| CNC1C2CC[C@H]1c1ccccc12 (stereo in doubt; 11) | – | 2.47 |
| CN[C@H]1CC2O[C@@H]1c1ccccc12 | 0.59 | – |
| N[C@@H]1CC2C[C@@H]1c1ccccc12 | 2.09 | – |
| CCCN[C@@H]1CC2C[C@@H]1c1ccccc12 | 3.3 | – |
| N[C@H]1CC2C[C@@H]1c1ccc(C(F)(F)F)cc12 | 2.91 | – |
| CCN[C@H]1CC2C[C@@H]1c1ccccc12 | 2.62 | – |
| N[C@H]1CC2O[C@@H]1c1ccccc12 | 0.4 | – |
| CNC1C2CC[C@H]1c1ccccc12 (stereo in doubt; 13) | 2.37 | – |
| CN[C@H]1CC2C[C@@H]1c1ccccc12 | 2.32 | – |
| CCN[C@@H]1CC2C[C@@H]1c1ccccc12 | 2.72 | – |
| NC1C2CC[C@H]1c1ccccc12 (stereo in doubt; 17) | 2.13 | – |
| CN[C@@H]1CC2C[C@@H]1c1ccccc12 | 2.41 | – |
| N[C@H]1CC2CC[C@@H]1c1ccccc12 | 2.29 | – |
| CCCN[C@H]1CC2C[C@@H]1c1ccccc12 | 3.13 | – |
| CN[C@H]1CC2CC[C@@H]1c1ccccc12 | 2.59 | – |
